Columns and labels:
[1] = biological target: T1, Phosphoglycerate mutase 1 (Homo sapiens, UniProt P18669); experiment: Inhibition of recombinant PGAM1 (unknown origin) using 3-PG as substrate preincubated for 2 mins followed by substrate addition
Summary of the method: (§1)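 Recombinant PGAM1 plus compound (DMSO) in 50 mM Tris pH 8.0, preincubated 2 min at room temperature. Started with 3PG (200 mM stock); NADH oxidation read as OD340 decrease. IC50 from triplicates, mean ± sd.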
Target sequence in this assay (P18669 whole entry): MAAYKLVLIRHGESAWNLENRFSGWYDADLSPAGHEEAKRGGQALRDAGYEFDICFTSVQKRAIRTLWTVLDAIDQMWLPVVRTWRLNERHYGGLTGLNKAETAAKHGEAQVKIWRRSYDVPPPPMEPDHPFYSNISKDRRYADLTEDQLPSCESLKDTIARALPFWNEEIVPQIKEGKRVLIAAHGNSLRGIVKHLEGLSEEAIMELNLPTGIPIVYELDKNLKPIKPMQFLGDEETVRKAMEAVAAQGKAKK

[2] = biological target: T1, Phosphoglycerate mutase 1; experiment: Inhibition of recombinant PGAM1 (unknown origin) at 20 uM using 3-PG as substrate preincubated for 2 mins followed by substrate addition relative to control
Summary of the method: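 Same coupled PGAM1 assay: recombinant enzyme preincubated 2 min at room temperature with compound in 50 mM Tris pH 8.0. Enolase/PK/LDH mix with ADP, MgCl2, KCl and NADH added, then 3PG (200 mM stock) to start. OD340 decrease measured; inhibition ratio recorded at 20 µM.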
Target sequence in this assay (P18669 2-254 limits assumed): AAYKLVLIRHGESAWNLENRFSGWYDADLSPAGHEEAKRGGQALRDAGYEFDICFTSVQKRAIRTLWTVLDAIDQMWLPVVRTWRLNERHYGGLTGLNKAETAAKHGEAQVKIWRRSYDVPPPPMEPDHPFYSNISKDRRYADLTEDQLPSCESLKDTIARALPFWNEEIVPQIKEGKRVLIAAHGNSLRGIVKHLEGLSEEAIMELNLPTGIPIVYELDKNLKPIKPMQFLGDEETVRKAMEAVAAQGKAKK

NCI-H1299 = experiment: Antiproliferative activity against human H1299 cells after 72 hrs by MTT assay; format: functional, cell-based; details: NCI-H1299, 72 h
Summary of the method: (§2)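 MTT assay: 2 × 10^3 cells per well, cultured 24 h at 37 °C. Compound then added for 72 h at 37 °C, followed by 0.5 mg mL-1 MTT for 4 h. Formazan dissolved in DMSO and absorbance read at 570 nm. IC50 from triplicate experiments, mean ± sd.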

MCF7 = experiment: Antiproliferative activity against human MCF7 cells after 72 hrs by MTT assay; format: functional, cell-based; details: MCF7, 72 h; summary of the method: as §2
[3] = biological target: L-lactate dehydrogenase (Homo sapiens) (UniProt V9HWB9); experiment: Inhibition of LDH (unknown origin) at 5 uM using 2-PG relative to control
Summary of the method: (§3)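 PGAM1 omitted to test the downstream coupling enzymes. Compound (0.5 mM stock) preincubated 2 min at room temperature in 50 mM Tris pH 8.0. OD340 decrease read; inhibition ratio at 5 µM.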

PANC-1 = experiment: Antiproliferative activity against human PANC1 cells after 72 hrs by MTT assay; format: functional, cell-based; details: PANC-1, 72 h; summary of the method: as §2
Homo sapiens [4] = organism: Homo sapiens; experiment: Inhibition of enolase (unknown origin) at 5 uM using 2-PG relative to control; summary of the method: as §3
Homo sapiens [5] = organism: Homo sapiens; experiment: Inhibition of pyruvate kinase (unknown origin) at 5 uM using 2-PG relative to control; summary of the method: as §3
[6] = biological target: T1, Phosphoglycerate mutase 1; experiment: Binding affinity to PGAM1 (unknown origin) assessed as change in melting temperature by SYPRO Orange-dye based fluorescence thermal shift assay
Summary of the method: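 PGAM1 protein at 200 µg/ml with compound at 12.5 to 50 µM in 20 mM Tris-HCl, 100 mM NaCl, pH 7.4. Melting monitored by SYPRO orange fluorescence at 610 nm; Tm shift recorded.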
Target sequence in this assay (P18669 2-254 limits assumed): as above

[7] = biological target: T1, Phosphoglycerate mutase 1; experiment: Inhibition of PGAM1 (unknown origin); summary of the method: as §1
Target sequence in this assay (P18669 whole entry): as the sequence (P18669 whole entry) above

[8] = biological target: T1, Phosphoglycerate mutase 1; experiment: Inhibition of PGAM1 in human MDA-MB-231 cells using 3-PGA as substrate after 2 hrs in by UV-vis spectrophotometric method; format: cell-based
Target sequence in this assay (P18669 whole entry): as above

| Structure (SMILES) | IC50 [1] [µM] | inhibition [2] [%] | IC50 (NCI-H1299) [µM] | IC50 (MCF7) [µM] | inhibition [3] [%] | IC50 (PANC-1) [µM] | inhibition (Homo sapiens [4]) [%] | inhibition (Homo sapiens [5]) [%] | Activity [6] | IC50 [7] [µM] | IC50 [8] [µM] |
| --- | --- | --- | --- | --- | --- | --- | --- | --- | --- | --- | --- |
| COc1c(NS(=O)(=O)c2ccc(C3CCCCC3)cc2)cc2oc3cccc(OC)c3c(=O)c2c1O | > 20 | < 10 | – | – | – | – | – | – | – | – | – |
| N#Cc1cccc(S(=O)(=O)Nc2cc3oc4cccc(O)c4c(=O)c3c(O)c2O)c1 | 2.1 | – | 53 | 18.4 | 13 | > 200 | 13 | 13 | – | – | – |
| COc1c(NS(=O)(=O)c2ccc(F)cc2)cc2oc3cccc(OC)c3c(=O)c2c1O | > 20 | < 10 | – | – | – | – | – | – | – | – | – |
| COc1c(NS(=O)(=O)c2cc(C(F)(F)F)ccc2C(F)(F)F)cc2oc3cccc(OC)c3c(=O)c2c1O | > 20 | < 10 | – | – | – | – | – | – | – | – | – |
| COc1c(NS(=O)(=O)c2ccc(I)cc2)cc2oc3cccc(OC)c3c(=O)c2c1O | > 20 | < 10 | – | – | – | – | – | – | – | – | – |
| O=c1c2c(O)cccc2oc2cc(NS(=O)(=O)c3ccc(F)cc3)c(O)c(O)c12 | 5.5 | – | 21.9 | 20.8 | 1 | > 200 | 1 | 1 | – | – | – |
| O=c1c2c(O)cccc2oc2cc(NS(=O)(=O)c3ccc(-c4ccccc4)cc3)c(O)c(O)c12 | 1.2 | – | 12.9 | 44.9 | 8 | > 200 | 8 | 8 | – | – | – |
| COc1c(NS(=O)(=O)c2ccc(Cl)cc2)cc2oc3cccc(OC)c3c(=O)c2c1O | > 20 | < 10 | – | – | – | – | – | – | – | – | – |
| O=c1c2c(O)cccc2oc2cc(NS(=O)(=O)c3cccc4ccccc34)c(O)c(O)c12 | 1.7 | – | 23.2 | 27.3 | 7 | 101 | 7 | 7 | – | – | – |
| O=c1c2c(O)cccc2oc2cc(NS(=O)(=O)c3ccc(C4CCCCC4)cc3)c(O)c(O)c12 | 0.5 | – | 10.7 | 26.6 | 9 | 35.3 | 9 | 9 | Dose-dependent effect | – | – |
| O=c1c2c(O)cccc2oc2cc(NS(=O)(=O)c3ccc(Cl)cc3)c(O)c(O)c12 | 3.6 | – | 10.2 | 15.5 | 15 | 91.4 | 15 | 15 | – | – | – |
| COc1c(NS(=O)(=O)c2ccc(N3CCCCC3)cc2)cc2oc3cccc(OC)c3c(=O)c2c1O | > 20 | < 10 | – | – | – | – | – | – | – | – | – |
| COc1c(NS(=O)(=O)c2ccc(Br)cc2)cc2oc3cccc(OC)c3c(=O)c2c1O | > 20 | < 10 | – | – | – | – | – | – | – | – | – |
| COc1c(NS(=O)(=O)Cc2ccccc2)cc2oc3cccc(OC)c3c(=O)c2c1O | > 20 | < 10 | – | – | – | – | – | – | – | – | – |
| COc1c(NS(=O)(=O)c2ccc(N3CCCC3)cc2)cc2oc3cccc(OC)c3c(=O)c2c1O | > 20 | < 10 | – | – | – | – | – | – | – | – | – |
| COc1c(NS(=O)(=O)c2cccc(OC(F)(F)F)c2)cc2oc3cccc(OC)c3c(=O)c2c1O | > 20 | < 10 | – | – | – | – | – | – | – | – | – |
| O=c1c2c(O)cccc2oc2cc(NS(=O)(=O)c3ccc(N4CCCCC4)cc3)c(O)c(O)c12 | 1 | – | 8.1 | 47.6 | 5 | > 200 | 5 | 5 | – | – | – |
| COc1c(NS(=O)(=O)c2cccc3ccccc23)cc2oc3cccc(OC)c3c(=O)c2c1O | > 20 | < 10 | – | – | – | – | – | – | – | – | – |

| Structure (SMILES) | IC50 [1] [µM] | inhibition [2] [%] | IC50 (NCI-H1299) [µM] | IC50 (MCF7) [µM] | inhibition [3] [%] | IC50 (PANC-1) [µM] | inhibition (Homo sapiens [4]) [%] | inhibition (Homo sapiens [5]) [%] | Activity [6] | IC50 [7] [µM] | IC50 [8] [µM] |
| --- | --- | --- | --- | --- | --- | --- | --- | --- | --- | --- | --- |
| N#Cc1ccc(S(=O)(=O)Nc2cc3oc4cccc(O)c4c(=O)c3c(O)c2O)cc1 | 4.2 | – | > 40 | 40.1 | 10 | > 200 | 10 | 10 | – | – | – |
| O=c1c2c(O)cccc2oc2cc(NS(=O)(=O)Cc3ccccc3)c(O)c(O)c12 | 1.9 | – | 62.9 | > 200 | 12 | > 200 | 12 | 12 | – | – | – |
| COc1c(NS(=O)(=O)c2cccc(C#N)c2)cc2oc3cccc(OC)c3c(=O)c2c1O | > 20 | < 10 | – | – | – | – | – | – | – | – | – |
| CC(C)(C)c1ccc(S(=O)(=O)Nc2cc3oc4cccc(O)c4c(=O)c3c(O)c2O)cc1 | 2.6 | – | 10.7 | 13.4 | 1 | > 200 | 1 | 1 | – | – | – |
| COc1c(NS(=O)(=O)c2ccc(C(F)(F)F)cc2)cc2oc3cccc(OC)c3c(=O)c2c1O | > 20 | < 10 | – | – | – | – | – | – | – | – | – |
| COc1c(NS(=O)(=O)c2ccc(C)cc2)cc2oc3cccc(OC)c3c(=O)c2c1O | > 20 | < 10 | – | – | – | – | – | – | – | – | – |
| O=c1c2c(O)cccc2oc2cc(NS(=O)(=O)c3ccc(C(F)(F)F)cc3)c(O)c(O)c12 | 3.5 | – | 10.3 | 30.2 | -1 | 58.5 | -1 | -1 | – | – | – |
| O=c1c2c(O)cccc2oc2cc(NS(=O)(=O)c3ccc(I)cc3)c(O)c(O)c12 | 1.9 | – | 24.3 | 13.5 | 11 | 34.5 | 11 | 11 | – | – | – |
| COc1c(NS(=O)(=O)c2ccccc2)cc2oc3cccc(OC)c3c(=O)c2c1O | > 20 | < 10 | – | – | – | – | – | – | – | – | – |
| COc1c(NS(=O)(=O)c2ccc(C(C)(C)C)cc2)cc2oc3cccc(OC)c3c(=O)c2c1O | > 20 | < 10 | – | – | – | – | – | – | – | – | – |
| COc1c(NS(=O)(=O)c2ccc3ccccc3c2)cc2oc3cccc(OC)c3c(=O)c2c1O | > 20 | < 10 | – | – | – | – | – | – | – | – | – |
| COc1c(NS(=O)(=O)c2ccc(-c3ccccc3)cc2)cc2oc3cccc(OC)c3c(=O)c2c1O | > 20 | < 10 | – | – | – | – | – | – | – | – | – |
| O=C1c2ccccc2C(=O)c2c1cc(S(=O)(=O)O)c(O)c2O [ALIZARIN RED] | – | – | – | – | – | – | – | – | – | 2.3 | – |
| Cc1ccc(S(=O)(=O)Nc2cc3oc4cccc(O)c4c(=O)c3c(O)c2O)cc1 | 7.2 | – | 13.2 | 44.9 | 2 | 20.7 | 2 | 2 | – | – | – |
| C#CCCCC(=O)OC(C)(C)[C@H]1CC[C@]2(CO2)[C@@H](OC(=O)N[C@@H](Cc2c[nH]c3ccccc23)C(=O)OCc2ccccc2)C1 | – | – | – | – | – | – | – | – | – | – | 33 |
| COc1c(NS(=O)(=O)c2ccc(C#N)cc2)cc2oc3cccc(OC)c3c(=O)c2c1O | > 20 | < 10 | – | – | – | – | – | – | – | – | – |
| O=c1c2c(O)cccc2oc2cc(NS(=O)(=O)c3ccc4ccccc4c3)c(O)c(O)c12 | 1.6 | – | 22.6 | 43.3 | 9 | > 200 | 9 | 9 | – | – | – |
| O=c1c2c(O)cccc2oc2cc(NS(=O)(=O)c3cccc(OC(F)(F)F)c3)c(O)c(O)c12 | 5.8 | – | 13.9 | 20.5 | 12 | 116 | 12 | 12 | – | – | – |
